# From publication PMC6957252 (Bioorganic & medicinal chemistry, 2016)
# Key:
# [1] = neuropathic pain model; cited from earlier work
# [2] = in vivo; cited from earlier work
# [3] = target: human TRPV1 heterologously expressed in Chinese hamster ovary (CHO) cells (Homo sapiens, UniProt Q8NER1); format: cell-based
# Procedure, shortened: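 45Ca2+ uptake in CHO cells heterologously expressing human TRPV1. […] Ki is calculated to account for competition between capsaicin and antagonist. In agonist mode, 300 nM capsaicin (saturating) defines maximal response, and absence or weakness of uptake is scored as no or weak effect. Values are mean ± SEM of at least three experiments.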
# [4] = target: human TRPV1 (Homo sapiens, UniProt Q8NER1); assay: binding competition assay with [3H]RTX; conditions: ratio of Ki versus 1S
# Chain of human TRPV1 (Q8NER1 whole entry): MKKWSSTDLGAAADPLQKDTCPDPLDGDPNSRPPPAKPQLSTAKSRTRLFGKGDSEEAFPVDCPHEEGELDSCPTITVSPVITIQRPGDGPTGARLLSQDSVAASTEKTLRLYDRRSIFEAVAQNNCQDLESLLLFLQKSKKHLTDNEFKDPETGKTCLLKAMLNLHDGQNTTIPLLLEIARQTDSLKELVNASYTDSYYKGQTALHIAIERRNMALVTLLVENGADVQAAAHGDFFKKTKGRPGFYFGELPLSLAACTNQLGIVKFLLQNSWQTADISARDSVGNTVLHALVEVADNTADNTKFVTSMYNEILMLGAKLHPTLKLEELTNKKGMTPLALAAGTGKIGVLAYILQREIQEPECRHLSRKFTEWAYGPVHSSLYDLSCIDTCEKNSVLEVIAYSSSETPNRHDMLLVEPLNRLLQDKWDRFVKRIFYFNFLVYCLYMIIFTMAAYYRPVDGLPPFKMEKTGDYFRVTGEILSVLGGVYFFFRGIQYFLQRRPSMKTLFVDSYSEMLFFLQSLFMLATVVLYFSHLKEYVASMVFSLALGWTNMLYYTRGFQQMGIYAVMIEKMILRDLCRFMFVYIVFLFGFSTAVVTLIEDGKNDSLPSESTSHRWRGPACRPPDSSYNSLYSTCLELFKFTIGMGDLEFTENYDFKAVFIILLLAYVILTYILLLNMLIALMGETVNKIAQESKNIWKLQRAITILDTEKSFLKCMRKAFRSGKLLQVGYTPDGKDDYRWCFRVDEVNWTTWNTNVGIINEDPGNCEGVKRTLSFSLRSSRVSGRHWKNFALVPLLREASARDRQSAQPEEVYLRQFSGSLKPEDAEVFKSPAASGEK
# Procedure, shortened: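 Competition binding of [3H]RTX to human TRPV1 heterologously expressed in CHO cells. Binding affinity reported as Ki. Values are mean ± SEM of at least three experiments.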
# Chain of human TRPV1 heterologously expressed in Chinese hamster ovary (CHO) cells (Q8NER1 whole entry): as above
structure (smiles),measurement,setting,value
CC1CCN(c2nc(C(F)(F)F)ccc2CNC(=O)C(C)c2ccc(NS(C)(=O)=O)c(F)c2)CC1 (stereo not shown) [Compound 1],antiallodynic activity,[1],potent antiallodynic activity
same,effect on capsaicin-induced hypothermia,[2],blocked capsaicin-induced hypothermia
"CC(C(=O)NCc1ccc(C(F)(F)F)nc1NS(=O)(=O)c1ccccc1)c1ccc(NS(C)(=O)=O)c(F)c1 (stereo not shown) [Compound 6, 2-(3-Fluoro-4-(methylsulfonamido)phenyl)-N-((2-(phenylsulfonamido)-6-(triflu-oromethyl)pyridin-3-yl)methyl)propanamide]",activity on hTRPV1 (in words),"[3]; binding affinity and antagonism, Table 1 series",little activity
"CC(C(=O)NCc1ccc(C(F)(F)F)nc1N(Cc1ccccc1)S(=O)(=O)c1ccccc1)c1ccc(NS(C)(=O)=O)c(F)c1 (stereo not shown) [Compound 12, N-((2-(N-Benzylphenylsulfonamido)-6-(trifluoromethyl)pyridin-3-yl)methyl)-2-(3-fluoro-4-(methylsulfonamido)phenyl)propanamide]",fold reduction in antagonism compared to lead compound 1,[3]; ratio of Ki(ant) versus compound 1,2.5 fold
"C[C@H](C(=O)NCc1ccc(C(F)(F)F)nc1N(Cc1ccccc1)S(=O)(=O)c1ccccc1)c1ccc(NS(C)(=O)=O)c(F)c1 [Compound 12S, (S)-N-((2-(N-Benzylphenylsulfonamido)-6-(trifluoromethyl)pyridin-3-yl)methyl)-2-(3-fluoro-4-(methylsulfonamido)phenyl)propanamide]",fold increase in binding affinity compared to 1S,[4],5 fold
same,fold decrease in antagonism compared to 1S,[3]; ratio of Ki(ant) versus 1S,1.5 fold
"COc1ccc(CN(c2nc(C(F)(F)F)ccc2CNC(=O)C(C)c2ccc(NS(C)(=O)=O)c(F)c2)S(=O)(=O)c2ccccc2)cc1 (stereo not shown) [Compound 19, 2-(3-Fluoro-4-(methylsulfonamido)phenyl)-N-((2-(N-(4-methoxybenzyl)phenyl-sulfonamido)-6-(trifluoromethyl)pyridin-3-yl)methyl)propanamide]",fold more potent antagonism than 12,[3]; ratio of Ki(ant) versus 12,ca. 3 fold
